The text below walks through data of ChEMBL document CHEMBL1255506, “Discovery of quinolines as selective glucocorticoid receptor agonists” (Bioorg Med Chem Lett, 2010).

In general, IC50 refers to the concentration that inhibits the measured activity by half. One may read the EC50 as the concentration at which the effect is half-maximal.

The target in one assay is T1, Progesterone receptor (Homo sapiens, UniProt P06401).
T1 sequence (P06401 whole entry): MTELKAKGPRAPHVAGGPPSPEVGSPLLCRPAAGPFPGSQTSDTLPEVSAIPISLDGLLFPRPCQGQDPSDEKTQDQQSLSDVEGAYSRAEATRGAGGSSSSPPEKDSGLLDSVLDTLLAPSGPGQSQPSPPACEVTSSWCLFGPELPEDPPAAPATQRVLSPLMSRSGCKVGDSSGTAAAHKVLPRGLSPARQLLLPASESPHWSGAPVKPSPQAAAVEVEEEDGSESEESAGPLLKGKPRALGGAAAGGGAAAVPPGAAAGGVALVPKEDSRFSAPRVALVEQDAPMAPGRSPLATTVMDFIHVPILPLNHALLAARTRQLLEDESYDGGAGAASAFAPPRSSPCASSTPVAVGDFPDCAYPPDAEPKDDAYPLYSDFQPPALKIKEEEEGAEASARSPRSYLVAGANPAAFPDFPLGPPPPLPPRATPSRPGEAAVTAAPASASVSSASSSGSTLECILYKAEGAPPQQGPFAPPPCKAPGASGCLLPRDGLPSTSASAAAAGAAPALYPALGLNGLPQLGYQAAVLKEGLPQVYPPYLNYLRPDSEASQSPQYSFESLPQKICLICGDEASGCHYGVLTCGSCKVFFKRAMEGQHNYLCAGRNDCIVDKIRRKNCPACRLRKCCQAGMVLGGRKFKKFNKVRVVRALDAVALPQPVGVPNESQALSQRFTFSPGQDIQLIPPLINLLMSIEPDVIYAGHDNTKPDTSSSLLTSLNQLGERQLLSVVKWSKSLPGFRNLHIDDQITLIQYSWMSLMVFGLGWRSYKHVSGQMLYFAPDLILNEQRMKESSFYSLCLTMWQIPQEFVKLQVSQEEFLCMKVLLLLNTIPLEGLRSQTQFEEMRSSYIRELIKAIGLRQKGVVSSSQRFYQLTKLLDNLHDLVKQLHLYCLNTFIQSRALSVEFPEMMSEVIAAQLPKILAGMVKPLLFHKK
Description: Binding affinity to human recombinant progesterone receptor expressed in baculovirus infected Sf9 cells. The procedure, abridged: (§1)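 Extracts of Sf9 cells infected with recombinant baculovirus encoding the human receptor served as receptor source for competitive binding. Run in duplicate; pIC50 derived, value error stated as 0.2.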

For assay [1], the target named is T2, Glucocorticoid receptor (Homo sapiens, UniProt P04150).
T2 sequence (P04150 whole entry): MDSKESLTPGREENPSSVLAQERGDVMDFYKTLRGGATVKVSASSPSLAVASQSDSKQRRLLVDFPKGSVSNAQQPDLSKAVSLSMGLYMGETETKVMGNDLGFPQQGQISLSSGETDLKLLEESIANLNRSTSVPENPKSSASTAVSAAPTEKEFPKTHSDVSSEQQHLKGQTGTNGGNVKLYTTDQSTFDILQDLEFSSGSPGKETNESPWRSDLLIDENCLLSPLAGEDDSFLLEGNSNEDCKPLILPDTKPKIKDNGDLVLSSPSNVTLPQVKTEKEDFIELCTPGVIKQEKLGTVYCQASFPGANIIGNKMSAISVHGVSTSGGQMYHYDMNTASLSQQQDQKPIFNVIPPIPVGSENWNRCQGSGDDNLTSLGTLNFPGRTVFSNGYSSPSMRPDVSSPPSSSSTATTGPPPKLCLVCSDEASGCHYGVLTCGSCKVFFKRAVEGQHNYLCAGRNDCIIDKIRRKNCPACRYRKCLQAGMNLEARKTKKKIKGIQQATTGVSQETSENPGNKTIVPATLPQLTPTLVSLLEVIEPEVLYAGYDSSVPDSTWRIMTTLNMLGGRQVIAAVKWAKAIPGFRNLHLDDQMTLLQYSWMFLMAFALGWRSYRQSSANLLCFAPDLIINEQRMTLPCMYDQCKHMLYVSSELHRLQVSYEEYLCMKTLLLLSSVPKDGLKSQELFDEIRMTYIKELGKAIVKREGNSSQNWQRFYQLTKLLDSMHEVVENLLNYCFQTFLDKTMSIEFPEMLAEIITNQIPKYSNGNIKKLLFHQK
As to the kind of experiment: Transrepression activity at glucocorticoid receptor-mediated antiinflammatory activity in human THP1 cells assessed as inhibition of LPS-induced IL-8 production. Format: cell-based, THP-1.

In assay [2] the target is T2, Glucocorticoid receptor. Description: Binding affinity to human recombinant glucocorticoid receptor expressed in baculovirus infected Sf9 cells.
In assay [3] the target is T2, Glucocorticoid receptor. Description: Transactivation activity at glucocorticoid receptor in human HeLa cells assessed as induction of MMTV promoter activity by luciferase reporter gene assay. Format: cell-based. In general terms: A reporter such as luciferase makes a cellular process visible.
Another assay deals with T3, Androgen receptor (Homo sapiens, UniProt P10275).
T3 sequence (P10275 whole entry): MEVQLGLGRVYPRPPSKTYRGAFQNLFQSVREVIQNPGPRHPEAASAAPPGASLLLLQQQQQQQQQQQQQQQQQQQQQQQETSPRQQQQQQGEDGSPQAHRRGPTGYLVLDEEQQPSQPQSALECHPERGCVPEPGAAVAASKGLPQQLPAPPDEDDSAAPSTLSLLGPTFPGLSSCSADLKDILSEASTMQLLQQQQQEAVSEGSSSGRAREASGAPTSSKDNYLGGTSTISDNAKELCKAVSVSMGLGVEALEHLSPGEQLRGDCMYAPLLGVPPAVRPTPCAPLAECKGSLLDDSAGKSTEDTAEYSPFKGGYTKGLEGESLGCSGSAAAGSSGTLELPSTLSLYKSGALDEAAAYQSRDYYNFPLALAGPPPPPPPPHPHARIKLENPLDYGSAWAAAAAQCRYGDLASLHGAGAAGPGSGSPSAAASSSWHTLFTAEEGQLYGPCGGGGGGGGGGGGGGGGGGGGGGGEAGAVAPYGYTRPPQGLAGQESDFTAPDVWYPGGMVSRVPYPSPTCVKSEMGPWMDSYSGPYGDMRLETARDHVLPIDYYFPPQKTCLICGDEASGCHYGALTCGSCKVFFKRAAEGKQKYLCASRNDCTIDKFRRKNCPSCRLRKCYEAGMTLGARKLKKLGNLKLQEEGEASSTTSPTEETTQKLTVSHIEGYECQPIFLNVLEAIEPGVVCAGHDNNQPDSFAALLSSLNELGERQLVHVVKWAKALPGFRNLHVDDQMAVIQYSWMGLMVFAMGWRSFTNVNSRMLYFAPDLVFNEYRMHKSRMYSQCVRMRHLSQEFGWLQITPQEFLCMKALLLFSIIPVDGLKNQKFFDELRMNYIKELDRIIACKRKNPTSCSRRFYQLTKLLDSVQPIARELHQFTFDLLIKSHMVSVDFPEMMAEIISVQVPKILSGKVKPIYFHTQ
As to the kind of experiment: Binding affinity to human recombinant androgen receptor expressed in baculovirus infected Sf9 cells.

Assay [4] has as its target T2, Glucocorticoid receptor. As to the kind of experiment: Transrepression activity at glucocorticoid receptor-mediated antiinflammatory activity in human HeLa cells assessed as inhibition of TPA-induced collagenase promoter activity by luciferase reporter gene assay. Format: cell-based.
The target of assay [5] is T4, Mineralocorticoid receptor (Homo sapiens, UniProt P08235).
T4 sequence (P08235 whole entry): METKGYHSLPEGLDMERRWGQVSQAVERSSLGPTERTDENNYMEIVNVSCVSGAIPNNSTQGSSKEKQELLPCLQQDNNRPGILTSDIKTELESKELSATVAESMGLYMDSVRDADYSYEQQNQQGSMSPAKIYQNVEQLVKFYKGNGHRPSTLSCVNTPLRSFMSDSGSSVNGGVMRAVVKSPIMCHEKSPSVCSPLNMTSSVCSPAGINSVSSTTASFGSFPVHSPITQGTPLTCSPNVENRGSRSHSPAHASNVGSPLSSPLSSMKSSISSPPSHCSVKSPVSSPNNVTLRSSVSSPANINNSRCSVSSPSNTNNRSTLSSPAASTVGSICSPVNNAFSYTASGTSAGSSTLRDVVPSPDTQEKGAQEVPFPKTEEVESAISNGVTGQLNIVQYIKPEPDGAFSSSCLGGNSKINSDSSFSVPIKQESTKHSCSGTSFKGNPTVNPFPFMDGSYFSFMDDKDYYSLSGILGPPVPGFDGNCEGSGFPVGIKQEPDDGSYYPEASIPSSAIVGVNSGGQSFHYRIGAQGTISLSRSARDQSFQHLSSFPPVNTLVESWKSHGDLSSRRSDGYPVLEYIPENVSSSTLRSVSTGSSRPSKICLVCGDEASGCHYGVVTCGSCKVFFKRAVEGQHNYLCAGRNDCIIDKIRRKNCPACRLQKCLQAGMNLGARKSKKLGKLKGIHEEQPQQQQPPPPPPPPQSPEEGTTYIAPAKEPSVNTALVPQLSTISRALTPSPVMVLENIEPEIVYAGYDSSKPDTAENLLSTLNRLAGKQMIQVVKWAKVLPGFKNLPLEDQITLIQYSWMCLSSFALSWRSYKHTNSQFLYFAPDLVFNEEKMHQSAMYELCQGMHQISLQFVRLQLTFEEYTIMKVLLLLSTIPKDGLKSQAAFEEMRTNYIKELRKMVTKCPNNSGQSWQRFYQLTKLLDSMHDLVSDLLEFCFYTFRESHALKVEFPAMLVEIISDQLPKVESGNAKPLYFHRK
As to the kind of experiment: Binding affinity to human recombinant mineralocorticoid receptor expressed in baculovirus infected Sf9 cells. The procedure, abridged: as §1

As for `C[C@@H]1C[C@H]2[C@@H]3CCC4=CC(=O)C=C[C@]4(C)[C@@]3(F)[C@@H](O)C[C@]2(C)[C@@]1(O)C(=O)CO` [DEXAMETHASONE], the IC50 on Progesterone receptor is > 1000 nM.

As to `CC(C)(CC(O)(CNc1cccc2ncccc12)C(F)(F)F)c1cc(F)ccc1O` (stereo not drawn), the 50% inhibitory concentration (IC50) at Glucocorticoid receptor [1] is 20 nM; on Glucocorticoid receptor [2], 1 nM; at Androgen receptor it was > 1000 nM; on Glucocorticoid receptor [4] it was 6.31 nM; in assay [5], > 1000 nM; at Progesterone receptor, > 1000 nM. Besides, the EC50 at Glucocorticoid receptor [3] was 79.4 nM.

Turning to `COc1ccc(F)cc1C(C)(C)CC(O)(CNc1cccc2ncccc12)C(F)(F)F` (stereo not drawn), the IC50 at Glucocorticoid receptor [1] is 25.1 nM; at Glucocorticoid receptor [2], 20 nM; on Androgen receptor, > 1000 nM; in assay [5] it was > 1000 nM; at Progesterone receptor, 1000 nM.

Regarding `Cc1noc(=O)c2ccc(NC(=O)C(O)(CC(C)(C)c3cc(F)ccc3O)C(F)(F)F)cc12` (stereo not drawn), the concentration for half-maximal inhibition (IC50) at Glucocorticoid receptor [1] was 50.1 nM; on Glucocorticoid receptor [2], 3.16 nM; on Androgen receptor it was 158 nM; at Glucocorticoid receptor [4], 10 nM; in assay [5] it was 1.26 nM; at Progesterone receptor, 7.94 nM. Further, the EC50 at Glucocorticoid receptor [3] is 25.1 nM.

In the case of `COc1ccc(F)cc1C(C)(C)CC(O)(CNc1ccc2c(=O)onc(C)c2c1)C(F)(F)F` (stereo not drawn), the IC50 at Glucocorticoid receptor [2] is 10 nM; at Androgen receptor, > 1000 nM; in assay [5], > 1000 nM; on Progesterone receptor it was 15.8 nM.

With `Cc1ccc2c(NCC(O)(CC(C)(C)c3cc(F)ccc3O)C(F)(F)F)cccc2n1` (stereo not drawn), the half-inhibitory concentration (IC50) is 5.01 nM on Glucocorticoid receptor [1]; 6.31 nM on Glucocorticoid receptor [2]; > 1000 nM at Androgen receptor; 3.16 nM on Glucocorticoid receptor [4]; > 1000 nM in assay [5]; > 1000 nM at Progesterone receptor. Besides, the EC50 on Glucocorticoid receptor [3] was 12.6 nM.

For the compound `CC(C)(CC(O)(CNc1cccc2ccccc12)C(F)(F)F)c1cc(F)ccc1O` (stereo not drawn), the half-maximal inhibitory concentration (IC50) on Glucocorticoid receptor [1] is > 1000 nM; at Glucocorticoid receptor [2], 15.8 nM; at Androgen receptor, > 1000 nM; in assay [5] it was > 1000 nM; at Progesterone receptor it was > 1000 nM.

`Cc1noc(=O)c2ccc(NC(=O)C(O)(CC(C)(C)c3cccc4c3OCC4)C(F)(F)F)cc12` (stereo not drawn): the 50% inhibitory concentration (IC50) on Androgen receptor is 631 nM; in assay [5] it was 79.4 nM.

With `COc1ccc(F)cc1C(C)(C)CC(O)(CNc1cccc2ccccc12)C(F)(F)F` (stereo not drawn), the IC50 (at Glucocorticoid receptor [2]; on Androgen receptor; in assay [5]; on Progesterone receptor) was > 1000 nM throughout.

Take `COc1ccc(F)cc1C(C)(C)CC(O)(C(=O)Nc1ccc2c(=O)onc(C)c2c1)C(F)(F)F` (stereo not drawn): the IC50 was 1 nM at Glucocorticoid receptor [2], 501 nM on Androgen receptor, 7.94 nM in assay [5] and 12.6 nM at Progesterone receptor.

As to `COc1ccc(F)cc1C(C)(C)CC(O)(CNc1cccc2nc(C)ccc12)C(F)(F)F` (stereo not drawn), the half-inhibitory concentration (IC50) on Glucocorticoid receptor [1] was 25.1 nM; at Glucocorticoid receptor [2] it was 0.631 nM; on Androgen receptor, > 1000 nM; at Glucocorticoid receptor [4] it was 2 nM; in assay [5], > 1000 nM; on Progesterone receptor, > 1000 nM. At Glucocorticoid receptor [3], the EC50 is 25.1 nM.
